HSF1 inh: HSF1 inhibitors in luciferase reporter cells, primary screen, cell-based, NIH3T3, luminescence; activity change, negative = inhibition, % at 7.5 µM (by protocol); 0.77% of 300,000 active; NIH3T3-HGL HSE-luciferase, MG132-induced, luminescence 8 h; active compounds read low;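 active = more than half of replicate wells show activity change below -50%, luminescence cut by over half; inconclusive = some wells, but at most half, below -50%; inactive = no replicate well below -50%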;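 also: luciferase reports HSF-1 transcriptional activity via heat shock element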
AHR activator: AHR activators, primary screen, cell-based, luminescence, luciferase reporter, human | AHR-responsive luciferase reporter cells | 2.5% of 320,000 active | activation, % at 5 µM; in the data active = activation above about 47%
Target sequence (P35869 whole entry, looked up): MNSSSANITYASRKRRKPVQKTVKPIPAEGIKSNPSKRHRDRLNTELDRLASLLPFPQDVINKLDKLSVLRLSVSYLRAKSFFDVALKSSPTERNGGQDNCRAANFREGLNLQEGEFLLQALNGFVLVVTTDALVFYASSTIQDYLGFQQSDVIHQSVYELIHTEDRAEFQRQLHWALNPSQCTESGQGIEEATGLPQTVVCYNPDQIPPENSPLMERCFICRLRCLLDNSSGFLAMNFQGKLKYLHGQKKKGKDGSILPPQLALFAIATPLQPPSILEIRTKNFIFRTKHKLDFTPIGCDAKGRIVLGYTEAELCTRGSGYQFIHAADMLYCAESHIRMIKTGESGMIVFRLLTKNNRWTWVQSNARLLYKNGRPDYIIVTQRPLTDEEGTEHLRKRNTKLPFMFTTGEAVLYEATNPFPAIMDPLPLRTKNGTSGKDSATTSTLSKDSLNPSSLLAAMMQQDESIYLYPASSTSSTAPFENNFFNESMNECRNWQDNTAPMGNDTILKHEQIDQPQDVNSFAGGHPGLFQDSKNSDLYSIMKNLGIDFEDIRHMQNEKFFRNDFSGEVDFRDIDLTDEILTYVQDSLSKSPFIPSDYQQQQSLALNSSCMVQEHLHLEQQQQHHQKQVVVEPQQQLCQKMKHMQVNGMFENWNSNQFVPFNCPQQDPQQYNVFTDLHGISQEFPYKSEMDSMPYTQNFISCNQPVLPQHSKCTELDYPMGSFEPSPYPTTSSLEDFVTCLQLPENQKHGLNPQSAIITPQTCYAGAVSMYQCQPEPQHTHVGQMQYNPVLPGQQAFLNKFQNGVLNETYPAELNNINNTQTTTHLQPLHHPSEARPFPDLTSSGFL
PERK inh: block of dimerizer-induced PERK translation repression, primary screen, PERK inhibitor project, CHO PERK-DD cells, SEAP luminescence, HTS. Eukaryotic translation initiation factor 2-alpha kinase 3 (Homo sapiens), Q9NZJ5. CHO PERK-DD fusion, SEAP luminescence translation reporter. inhibition, % at 5.6 µM. 0.17% of 220,000 active;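 active = inhibition above the mean inhibition of all tested compounds plus 3 SD, set separately per screening campaign, cut at about 2.9% in these data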;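 also: PERK kinase domain activated by AP20187 dimerizer at 100 nM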
PolyA inh: polyadenylation inhibitors in yeast reporter cells, primary screen, luminescence, S. cerevisiae; S. cerevisiae SKY197-pL101 polyadenylation reporter, beta-gal luminescence; efflux-impaired pdr1/pdr3 knockout yeast; score 100 = 6 SD above DMSO; activity score, % at 12 µM; 0.02% of 300,000 active; AID 1875, 2009;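 active = lowest replicate activity score at least 50, where 100 means six control SD above control mean; inconclusive = lowest score under 50 but half or more replicates reach 50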;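 also: yeast exposed to compound for 9 h at 30 °C; higher score means more reporter readthrough which indicates perturbed polyadenylation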
Hsp70 activator: Hsp70 transcriptional activators, primary screen, cell-based, HeLa, Hsp70 promoter luciferase, luminescence, 10 µM; 0.04% of 200,000 active; activation, % at 10 µM; HeLa Hsp70 promoter luciferase reporter; scaled: vehicle 0, proteasome-inhibitor control 100%; AID 1203, 2008;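 active = activation above the mean across all tested compounds plus 3 SD, cutoff set per campaign, cut at about 5.5% in these data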
STAT3 act-1: IL-6 driven STAT3 reporter potentiators, primary screen, U3A cells, luciferase, luminescence, MLSCN library | IL-6 STAT3-luciferase reporter; 100% = signal with IL-6 EC80 alone | activation (% of control), % at 5.6 µM | AID 871, 2007 | 0.91% of 190,000 active;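 active = activation above the screen-wide mean of compound activation plus 3 SD, cut at about 130% in these data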
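Assay system – human STAT1-deficient U3A cells with stable STAT3-luciferase reporter · Also added – IL-6 (33 ng/mL) · Schedule – compound 1 h, then IL-6 6 h at 37 °C · Technique – reporter luminescence signal · Evaluation – % activation versus median of IL-6-stimulated wells · Benchmarks – IL-6-only wells as 100% reference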
STAT3 act-2: STAT3 reporter potentiators, retest of hits, confirmation, U3A cells, luciferase, luminescence. potentiation (% of control), % at 5.7 µM. 64% of 1,200 active. IL-6 potentiation; U3A cells lack STAT1; 100 means same as IL-6 alone. shares compounds with STAT3 act-1. AID 1267, 2008;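 active = percent activation of the STAT3 luciferase reporter above a set limit taken from the earlier primary screen, cut at about 130% in these data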
NFkB act 2: NF-kB reporter activators in human cells, counter-screen for STAT3 activator project | 11% of 1,200 active | activation (% of control), % at 5.7 µM | NF-kappaB reporter activation | shares compounds with STAT3 act-1; in the data active = activation above about 120%;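 also: reporter induced by TNF-alpha stimulation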
STAT1 act STAT3c: STAT1 reporter activators, IFN-gamma induced, counter-screen for STAT3 activator project, cell-based, NIH 3T3, luciferase luminescence; shares compounds with STAT3 act-1; NIH 3T3 STAT1-luciferase reporter; activation (% of control), % at 5.7 µM; 13% of 1,200 active; AID 1318, 2008;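 active = activation above the solvent-only control well mean plus 3 SD, set per screening run, cut at about 120% in these data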
A number is an active result; . = inactive; ? = inconclusive; / = no result shown. An excerpt weighted towards active compounds, which were near 3.6% of everything screened.

SMILES	HSF1 inh	AHR activator	PERK inh	PolyA inh	Hsp70 activator	STAT3 act-1	STAT3 act-2	NFkB act 2	STAT1 act STAT3c
Cc1cccc(C(=O)NCCNc2nc3cc(C)c(C)cc3cc2C)c1	.	.	.	.	.	.	/	/	/
N#CC1=C2N=C(N)c3ccccc3N2C2=C(C(=O)CCC2)C1c1ccc(Cl)cc1 (stereo unspecified)	.	.	.	.	.	183	149	.	.
CCOC(=O)c1[nH]c2ccccc2c1NC(=S)Nc1cc(C)ccc1C	.	60.0	.	.	.	155.0	149.8	.	.
COc1ccc(C(=O)Nc2nnc(-c3ccccc3)s2)cc1	.	/	/	.	/	/	/	/	/
O=C(c1cc2c(s1)CCCC2)N1CCN(S(=O)(=O)c2ccccc2C(F)(F)F)CC1	.	.	.	.	.	138.5	.	.	.
N#C/C(=C\c1ccccc1[N+](=O)[O-])c1nc(C2CC2)cs1	.	106	.	.	.	146	154	.	.
COc1cc(C(=O)N/N=C(\C)Cc2ccccc2)cc(OC)c1OC	.	.	.	.	.	143	.	.	.
O=C(CSc1nncc2ccccc12)Nc1ccccc1	.	.	/	.	/	/	/	/	/
Cc1ccc(CNC(=O)Cc2csc(Nc3nc(=S)[nH]c4ccccc34)n2)cc1	.	.	.	.	.	141	133	.	.
Cc1cc(Cl)cc(C)c1OCC(=O)N1CCN(c2ncccn2)CC1	/	.	/	/	/	/	/	/	/
O=C(N/N=C/c1ccco1)c1ccncc1	.	.	.	.	.	.	/	/	/
Cc1ncoc1C(=O)N1CCc2c([nH]c3ccccc23)C1c1ccccc1F (stereo unspecified)	.	.	.	.	.	.	/	/	/
CN1N=C(C(=O)N2CCc3c([nH]c4ccccc34)C2c2c(F)cccc2Cl)CCC1=O (stereo unspecified)	.	.	.	.	.	154	150	.	.
Cc1cc(NC(=O)CCl)n(-c2nc3ccccc3s2)n1	.	.	.	.	.	151.5	146.4	.	.
Cn1nc(-c2ccc(Cl)cc2)c2cc(C(=O)NCCCN3CCCC3)sc21	.	54.1	.	.	.	165.8	154.9	.	.
CCCC(=O)Nc1c(C(=O)OCC)[nH]c2ccccc12	.	58.1	.	.	.	169.1	149.4	.	.
O=c1nc(-c2ccccc2)c2ccccc2[nH]1	.	.	.	.	.	.	/	/	/
Cc1ccc(CNC(=O)c2cc3c(-c4ccc(Cl)cc4)nn(C)c3s2)o1	.	.	.	.	.	155.1	151.9	.	.
CCOC(=O)c1sc(Nc2nc3c(F)cccc3s2)cc1C	.	52.5	.	.	.	144.8	150.0	133.7	.
O=C1[C@H]2[C@@H](c3ccc(F)cc3)N3C(=O)N(c4ccc(Br)cc4)C(=O)[C@@]3(Cc3ccccc3)[C@H]2C(=O)N1C1CCCCC1	.	.	/	.	/	/	/	/	/
CCC(=O)Oc1ccc(C2NC(=O)c3ccccc3O2)cc1OC (stereo unspecified)	.	.	/	.	/	/	/	/	/
Cc1ccc(-c2nnn(CC(=O)N(c3ccccc3F)C(C(=O)NCC3CCCO3)c3c[nH]c4ccccc34)n2)cc1 (stereo unspecified)	.	.	.	.	.	145.1	.	.	.
O=C(CN1C(=O)c2cccnc2Oc2ccc(Cl)cc21)N1CCCC1	.	.	/	.	/	/	/	/	/
Cc1[nH]c2ccccc2c1N=Nc1c(C)n(C)n(-c2ccccc2)c1=O	.	.	.	.	.	.	/	/	/
Cc1nn(-c2ccc(Cl)c(Cl)c2)c(=O)c2ccccc12	.	.	.	.	.	146	138	123	134
SMILES	HSF1 inh	AHR activator	PERK inh	PolyA inh	Hsp70 activator	STAT3 act-1	STAT3 act-2	NFkB act 2	STAT1 act STAT3c
Oc1ccccc1/C=N/n1c2ccccc2c2ccccc21	.	.	.	.	.	147	137	.	.
COc1ccc(S(=O)(=O)N2CCCCC2)cc1NC(=O)CNc1ccc(F)cc1C	/	.	/	/	/	/	/	/	/
CCOC(=O)c1noc(C)c1C(=O)Nc1nccs1	.	.	.	.	.	.	/	/	/
Cc1ccccc1C(=O)NC(=S)Nc1sc2c(c1C#N)CCCC2	.	.	.	.	.	.	/	/	/
Nc1nc(NCc2ccccc2)nc(Nc2cccc(F)c2)c1[N+](=O)[O-]	/	.	.	/	.	.	/	/	/
Cc1c(O)ccc2c3c(c(=O)oc12)CCC(C)C3 (stereo unspecified)	.	.	.	.	.	.	/	/	/
Cc1cnn(-c2nc(-c3cccs3)cc(C(F)(F)F)n2)c1	.	.	.	.	.	.	/	/	/
Cc1ccc(S(=O)(=O)N2CCN(C(=O)COC(=O)CCCOc3ccccc3)CC2)c(C)c1	/	.	/	/	/	/	/	/	/
Fc1ccc2[nH]c3c(N4CCc5ccccc5C4)ncnc3c2c1	.	.	.	.	/	/	/	/	/
O=S(=O)(c1ccc(Br)cc1)N1CCN(c2cc(-c3ccccc3)nc3ncnn23)CC1	.	.	.	.	.	146	.	.	.
O=C(CN1C(=O)CCC1=O)Nc1nc2c(F)cc(F)cc2s1	.	.	.	.	.	.	/	/	/
O=C(CN1CCCC1)Nc1ccc(-c2nc3cc(NC(=O)CN4CCCC4)ccc3o2)cc1	.	.	.	.	.	150	138	130	161
CCCc1nnc(N2C(=O)c3cccc4cccc(c34)C2=O)s1	.	73	.	.	.	160	146	.	.
c1ccc(C2=Nc3ccccc3SC2c2nc3ccccc3[nH]2)cc1 (stereo unspecified)	.	.	.	.	.	158	147	130	152
O=C(CSc1nnc2c3ccccc3c3ccccc3c2n1)Nc1ccccc1	.	47.2	.	.	.	157.7	162.0	.	.
O=C(C1CCCN(S(=O)(=O)c2cccc3cccnc23)C1)N1CCc2ccccc21 (stereo unspecified)	.	.	.	.	.	138.0	135.4	.	.
CCn1c(=O)c(C(=O)Nc2ncccc2O)c(O)c2ccccc21	.	.	/	.	/	/	/	/	/
CSc1ccccc1NC(=O)C1CC(c2ccccc2O)=NO1 (stereo unspecified)	.	.	.	.	.	137	.	.	.
Cc1cc(SCC(=O)c2cc3ccccc3o2)nc2ccccc12	.	52	.	.	.	146	150	.	.

From PubChem
